ChEMBL document CHEMBL4038305, “Benzoxaborole Antimalarial Agents. Part 5. Lead Optimization of Novel Amide Pyrazinyloxy Benzoxaboroles and Identification of a Preclinical Candidate” (J Med Chem, 2017)

Assays:
[1] = system: Plasmodium berghei; test: Antimalarial activity against Plasmodium berghei infected in Swiss Webster mouse assessed as mouse survival rate at 200 mg/kg administered once daily via oral gavage for 4 consecutive days beginning 1 hr after infection measured on day 17 post infection relative to control; assay type: functional
Outline: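 P. berghei-infected erythrocytes taken from a previously infected mouse were injected intraperitoneally. Oral dosing, once daily for 4 consecutive days, began 1 h after infection, in polyethylene glycol 300/propylene glycol/water (55/25/20 by weight). Chloroquine at 30 mg/kg was the positive control, with a vehicle-only group. Percent survival was recorded daily from day 4 to day 20.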

[2] = AUC (0 to infinity) in Beagle dog at 5 mg/kg, po via gavage by HPLC/MS analysis; assay type: ADME, organism-based, Canis lupus familiaris; design: dose 5 mg/kg, time infinity, route oral; settings: in vivo
[3] = AUC (0 to infinity) in Sprague-Dawley rat at 5 mg/kg, iv by HPLC/MS analysis; assay type: ADME, organism-based; design: dose 5 mg/kg, route intravenous, time infinity; settings: in vivo
[4] = system: Plasmodium falciparum; test: Antimalarial activity against Plasmodium falciparum NF54 infected in human erythrocytes assessed as reduction in [3H]-hypoxanthine incorporation preincubated for 24 hrs followed by [3H]-hypoxanthine addition measured after 24 hrs by scintillation counting method; assay type: functional, cell-based
[5] = system: Plasmodium falciparum; test: Antimalarial activity against Plasmodium falciparum TM90C2A infected in human erythrocytes assessed as reduction in [3H]-hypoxanthine incorporation preincubated for 24 hrs followed by [3H]-hypoxanthine addition measured after 24 hrs by scintillation counting method; assay type: functional, cell-based
[6] = system: Plasmodium falciparum; test: Antimalarial activity against Plasmodium falciparum Dd2 infected in human erythrocytes assessed as reduction in [3H]-hypoxanthine incorporation preincubated for 24 hrs followed by [3H]-hypoxanthine addition measured after 24 hrs by scintillation counting method; assay type: functional, cell-based
[7] = system: Plasmodium falciparum; test: Antimalarial activity against intraerythrocytic stage of Plasmodium falciparum assessed as time required to clear 99.9% of initial parasite population at 10 times IC50 preincubated for 24 hrs followed by [3H]-hypoxanthine addition measured after 24 hrs by scintillation counting method; assay type: functional
Outline: (§1)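 In vitro P. falciparum parasite reduction ratio assay run at 10×, 30× and 100× IC50. Derived parameters: lag phase (time to maximal killing), PRR (parasites killed per life cycle) and PCT99.9% (time to clear 99.9% of the initial parasite population).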

[8] = system: Plasmodium falciparum; test: Antimalarial activity against intraerythrocytic stage of Plasmodium falciparum assessed as time required to clear 99.9% of initial parasite population at 30 times IC50 preincubated for 24 hrs followed by [3H]-hypoxanthine addition measured after 24 hrs by scintillation counting method; assay type: functional; outline: as §1
[9] = system: Salmonella typhimurium; test: Genotoxicity in Salmonella typhimurium TA98 assessed as number of revertants per plate at 1500 ug/plate in absence of rat liver S9 fraction by Ames test (reference value: 14 +/- 6); assay type: toxicity; settings: salmonella enterica subsp. enterica serovar typhimurium
[10] = system: Salmonella typhimurium; test: Genotoxicity in Salmonella typhimurium TA98 assessed as number of revertants per plate at 5000 ug/plate in absence of rat liver S9 fraction by Ames test (reference value: 14 +/- 6); assay type: toxicity; settings: salmonella enterica subsp. enterica serovar typhimurium
[11] = system: Salmonella typhimurium; test: Genotoxicity in Salmonella typhimurium TA100 assessed as number of revertants per plate at 1500 ug/plate in absence of rat liver S9 fraction by Ames test (reference value: 154 +/- 9); assay type: toxicity; settings: salmonella enterica subsp. enterica serovar typhimurium
[12] = system: Salmonella typhimurium; test: Genotoxicity in Salmonella typhimurium TA100 assessed as number of revertants per plate at 5000 ug/plate in absence of rat liver S9 fraction by Ames test (reference value: 154 +/- 9); assay type: toxicity; settings: salmonella enterica subsp. enterica serovar typhimurium
[13] = system: Salmonella typhimurium; test: Genotoxicity in Salmonella typhimurium TA100 assessed as number of revertants per plate at 5 ug/plate in presence of rat liver S9 fraction by Ames test (reference value: 141 +/- 1); assay type: toxicity; settings: salmonella enterica subsp. enterica serovar typhimurium
[14] = system: Salmonella typhimurium; test: Genotoxicity in Salmonella typhimurium TA100 assessed as number of revertants per plate at 50 ug/plate in presence of rat liver S9 fraction by Ames test (reference value: 141 +/- 1); assay type: toxicity; settings: salmonella enterica subsp. enterica serovar typhimurium
[15] = system: Salmonella typhimurium; test: Genotoxicity in Salmonella typhimurium TA100 assessed as number of revertants per plate at 1500 ug/plate in presence of rat liver S9 fraction by Ames test (reference value: 141 +/- 1); assay type: toxicity; settings: salmonella enterica subsp. enterica serovar typhimurium
[16] = system: Salmonella typhimurium; test: Genotoxicity in Salmonella typhimurium TA1535 assessed as number of revertants per plate at 5 ug/plate in absence of rat liver S9 fraction by Ames test (reference value: 10 +/- 3); assay type: toxicity; settings: salmonella enterica subsp. enterica serovar typhimurium
[17] = system: Salmonella typhimurium; test: Genotoxicity in Salmonella typhimurium TA1535 assessed as number of revertants per plate at 500 ug/plate in absence of rat liver S9 fraction by Ames test (reference value: 10 +/- 3); assay type: toxicity; settings: salmonella enterica subsp. enterica serovar typhimurium
[18] = system: Salmonella typhimurium; test: Genotoxicity in Salmonella typhimurium TA1535 assessed as number of revertants per plate at 5 ug/plate in presence of rat liver S9 fraction by Ames test (reference value: 10); assay type: toxicity; settings: salmonella enterica subsp. enterica serovar typhimurium
[19] = system: Salmonella typhimurium; test: Genotoxicity in Salmonella typhimurium TA1535 assessed as number of revertants per plate at 150 ug/plate in presence of rat liver S9 fraction by Ames test (reference value: 10); assay type: toxicity; settings: salmonella enterica subsp. enterica serovar typhimurium
[20] = system: Salmonella typhimurium; test: Genotoxicity in Salmonella typhimurium TA1537 assessed as number of revertants per plate at 1.5 ug/plate in presence of rat liver S9 fraction by Ames test (reference value: 11 +/- 4); assay type: toxicity; settings: salmonella enterica subsp. enterica serovar typhimurium
[21] = system: Salmonella typhimurium; test: Genotoxicity in Salmonella typhimurium TA1537 assessed as number of revertants per plate at 5 ug/plate in presence of rat liver S9 fraction by Ames test (reference value: 11 +/- 4); assay type: toxicity; settings: salmonella enterica subsp. enterica serovar typhimurium
[22] = system: Salmonella typhimurium; test: Genotoxicity in Salmonella typhimurium TA1537 assessed as number of revertants per plate at 150 ug/plate in presence of rat liver S9 fraction by Ames test (reference value: 11 +/- 4); assay type: toxicity; settings: salmonella enterica subsp. enterica serovar typhimurium
[23] = system: Escherichia coli; test: Genotoxicity in Escherichia coli WP2uvrA assessed as number of revertants per plate at 5000 ug/plate in absence of rat liver S9 fraction by Ames test (reference value: 45 +/- 9); assay type: toxicity
[24] = system: Escherichia coli; test: Genotoxicity in Escherichia coli WP2uvrA assessed as number of revertants per plate at 500 ug/plate in presence of rat liver S9 fraction by Ames test (reference value: 42 +/- 6); assay type: toxicity
[25] = system: Lymphocyte; test: Genotoxicity in human lymphocytes assessed as replication index at 80 ug/mL after 28 hrs in absence of rat liver S9 fraction by micronucleus assay relative to control; assay type: toxicity, cell-based
Outline: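 Human lymphocytes exposed for 3 h with or without rat liver S9, or 28 h without S9, with 1% DMSO as vehicle control. Replication index = (binucleated + 2 × multinucleated cells)/total cells. Cytotoxicity (%) = 100 − (RI treated/RI vehicle) × 100.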

[26] = system: Plasmodium berghei; test: Antimalarial activity against Plasmodium berghei infected in Swiss Webster mouse assessed as mouse survival rate at 1 mg/kg administered once daily via oral gavage for 4 consecutive days beginning 1 hr after infection measured on day 4 post infection relative to control; assay type: functional
Outline: (§2)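 Mice given an intraperitoneal injection of P. berghei-infected erythrocytes taken from a previously infected animal. Oral dosing once daily for 4 consecutive days, starting 1 h after infection. Vehicle: polyethylene glycol 300/propylene glycol/water (weight ratio 55/25/20). Percent survival recorded daily from day 4 to day 20. Chloroquine 30 mg/kg and vehicle-only groups served as controls.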

[27] = system: Plasmodium berghei; test: Antimalarial activity against Plasmodium berghei infected in Swiss Webster mouse assessed as mouse survival rate at 0.3 mg/kg administered once daily via oral gavage for 4 consecutive days beginning 1 hr after infection measured on day 6 post infection relative to control; assay type: functional; outline: as §2

Structure (SMILES): CCCC1(O)CN(C(=O)c2cnc(Oc3ccc4c(c3C)B(O)OC4)cn2)C1
- survival at 200 mg/kg [1]: 0%

Structure (SMILES): Cc1c(Oc2cnc(C(=O)N3CC(C)(O)C3)cn2)ccc2c1B(O)OC2
- AUC(0-inf) [2]: 214 µg·h/mL
- AUC(0-inf) [3]: 21.7 µg·h/mL
- IC50 [4]: 36 nM
- IC50 [5]: 64 nM
- IC50 [6]: 53 nM
- T99.9% [7]: 36 h
- T99.9% [8]: 30 h
- Activity [9]: 13
- Activity [10]: 9
- Activity [11]: 133
- Activity [12]: 20
- Activity [13]: 128
- Activity [14]: 136
- Activity [15]: 144
- Activity [16]: 8
- Activity [17]: 5
- Activity [18]: 16
- Activity [19]: 15
- Activity [20]: 12
- Activity [21]: 22
- Activity [22]: 12
- Activity [23]: 43
- Activity [24]: 35
- Activity [25]: 7%

Structure (SMILES): Cc1c(Oc2cnc(C(=O)NC(C)CO)cn2)ccc2c1B(O)OC2 (configuration not stated)
- survival at 1 mg/kg [26]: 100%
- survival at 0.3 mg/kg [27]: 20%
